ChEMBL document CHEMBL1141177, “The novel L- and D-amino acid derivatives of hydroxyurea and hydantoins: synthesis, X-ray crystal structure study, and cytostatic and antiviral activity evaluations” (J Med Chem, 2005)
Values after ≈ are worked out from the molar mass of the structure shown.

Columns and labels:
[1] = test system: MCF7; experiment: Inhibition of breast carcinoma cell line (MCF-7) growth; type: functional, cell-based; conditions: Homo sapiens
In short: (§1)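 Monolayers in DMEM with 10% FBS, 2 mM L-glutamine, penicillin/streptomycin, 37 °C, 5% CO2. Cells seeded on day 0, then compounds added in 5- and 10-fold dilutions (10^-8–10^-4 M) for 72 h. MTT read-out at 570 nm. Percent growth calculated relative to time-zero and untreated OD. Quadruplicates in three experiments; IC50 by linear interpolation, highest concentration reported as ">" when not reached.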

[2] = test system: L1210; experiment: Inhibition of murine leukemia cells (L1210) growth; type: functional, cell-based; conditions: Mus musculus
[3] = test system: WI-38; experiment: Inhibition of normal human fibroblast cell line (WI 38) growth; type: functional, cell-based; in short: as §1
[4] = test system: MIA PaCa-2; experiment: Inhibition of pancreatic carcinoma cell line (MiaPaCa-2) growth; type: functional, cell-based; conditions: Homo sapiens; in short: as §1
[5] = test system: HEp-2; experiment: Inhibition of laryngeal carcinoma cell line (Hep-2) growth; type: functional, cell-based; conditions: Homo sapiens; in short: as §1
[6] = test system: MOLT-4; experiment: Inhibition of human T-lymphocyte cell line (Molt4/C8) growth; type: functional, cell-based
[7] = test system: SW-620; experiment: Inhibition of colon carcinoma cell line (SW 620) growth; type: functional, cell-based; conditions: Homo sapiens; in short: as §1
[8] = test system: HeLa; experiment: Inhibition of cervical carcinoma cell line (HeLa) growth; type: functional, cell-based; conditions: Homo sapiens; in short: as §1
[9] = test system: HEL; experiment: Minimum cytotoxic concentration of compound that causes alteration of cell morphology in human embryonic lung cells; type: functional
In short: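 Human embryonic lung (HEL) cells were examined microscopically. MCC is the minimum concentration that causes a detectable alteration of cell morphology.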

[10] = Effective concentration required to reduce plaque formation by AD-169 strain of CMV virus in Human embryonic lung cells; type: functional, cell-based
In short: (§2)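 Plaque reduction assay in human embryonic lung (HEL) cell cultures, virus input 100 plaque forming units. Viruses: CMV strains AD-169 and Davis, VZV TK+ strain OKA and TK− strain 07/1. EC50 is the concentration that reduces virus plaque formation by 50%.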

[11] = Effective concentration required to reduce plaque formation by Davis strain of CMV virus in Human embryonic lung cells; type: functional, cell-based; in short: as §2
[12] = test system: HEL; experiment: Cytotoxic concentration to reduce the 50% cell growth of human embryonic lung cells; type: functional; conditions: Homo sapiens, HEL; read-out: CC50
[13] = test system: Human alphaherpesvirus 3; experiment: Effective concentration of compound required to reduce plaque formation by OKA strain of thymidine kinase positive VZ virus TK+ in human embryonic lung cells; type: functional, organism-based; conditions: Human alphaherpesvirus 3, lung
[14] = test system: Human alphaherpesvirus 3; experiment: Reduction of plaque formation by VZV07/1 strain of thymidine kinase(TK-) deficient VZ virus in human embryonic lung cells; type: functional, organism-based; conditions: Human alphaherpesvirus 3, lung

SMILES | IC50 [1] [µM] | IC50 [2] [µM] | IC50 [3] [µM] | IC50 [4] [µM] | IC50 [5] [µM] | IC50 [6] [µM] | IC50 [7] [µM] | IC50 [8] [µM] | MCC [9] [µg/mL] | EC50 [10] [µg/mL] | EC50 [11] [µg/mL] | CC50 [12] [µg/mL] | EC50 [13] [µg/mL] | EC50 [14] [µg/mL]
CC(C)C(NC(=O)NO)C(=O)NC1CCCCC1 (stereo not given) | > 100 | > 100 | 58.8 | > 100 | > 100 | > 100 | > 100 | > 100 | – | – | – | – | – | –
O=C(NO)NC(Cc1ccccc1)C(=O)NCc1ccccc1 (stereo not given) | – | 17 | > 100 | > 100 | > 100 | 12 | > 100 | > 100 | – | – | – | – | – | –
CC(C)C1NC(=O)N(C2CCCC2)C1=O (stereo not given) | > 100 | > 200 | > 100 | > 100 | 98 | > 200 | > 100 | > 100 | > 100 | > 100 | > 100 | > 50 | > 84 | > 90
O=C(NCC1CCCCC1)C(NC(=O)n1nnc2ccccc21)c1ccccc1 (stereo not given) | 35.6 | 98 | > 100 | 72.7 | 68.6 | 73 | > 100 | 79.8 | ≥ 16 | > 16 | – | 43.4 (≈ 111 µM) | > 3.2 | > 3.2
O=C(NC1CCCC1)C(Cc1ccccc1)NC(=O)n1nnc2ccccc21 (stereo not given) | 92 | 68 | > 100 | > 100 | 95 | 61 | > 100 | 53.8 | 16 | > 3.2 | > 3.2 | 15.5 (≈ 41.1 µM) | > 3.2 | > 3.2
O=C(NO)NC(C(=O)Nc1ccccc1)c1ccccc1 (stereo not given) | – | – | – | – | – | > 200 | – | – | – | – | – | – | – | –
O=C(NO)NC(C(=O)NCc1ccccc1)c1ccccc1 (stereo not given) | – | – | – | – | – | 17 | – | – | – | – | – | – | – | –
CCC(C)C(NC(=O)n1nnc2ccccc21)C(=O)NC1CCCC1 (stereo not given) | – | – | – | – | – | 94 | – | – | – | – | – | – | – | –
CCC(C)C(NC(=O)NO)C(=O)NC(c1ccccc1)c1ccccc1 (stereo not given) | – | – | – | – | – | 56 | – | – | – | – | – | – | – | –
